According to ChEMBL document CHEMBL1125276 (J Med Chem, 1991):

What was measured:
[1] = tested on: L1210; assay: Tested for the inhibition of L1210 cell proliferation.; assay type: functional, cell-based; conditions: Mus musculus
Procedure, shortened: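 L1210 cells were grown in RPMI 1640 with 10% FCS, 2 mM L-glutamine and 10 mM HEPES (pH 7.4). Exponential-phase cells (10^5 cells/mL) were exposed for 24 h to 5 drug concentrations in triplicate, then pulsed 3 h with 0.5 µCi/mL [3H]thymidine. Cells were harvested onto filters and counted. IC50 is 50% inhibition of incorporation versus untreated cells, given as the mean of 2–5 independent experiments.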

[2] = tested on: P388; assay: Compound was tested for T/C range at optimal dose of 0.25 mg/kg for antitumor activity against P388 leukemia cells in mice.; assay type: functional, Mus musculus
[3] = tested on: P388; assay: Long-term survivors (LTS) for 60 days at optimal dose of 0.25 mg/kg for antitumor activity against P388 leukemia cells in 6 mice.; assay type: functional, Mus musculus
[4] = target: Tubulin; assay: The compound tested for the inhibition of tubulin polymerization.; assay type: functional
Procedure, shortened: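 Tubulin was partially purified from dog brain by polymerization/depolymerization cycles and used at 0.5 mg/mL. Compounds were added in DMSO (10 µL per 500 µL reaction) at 10^-6 to 10^-9 M, with DMSO-only controls. Polymerization was followed by turbidity at 350 nm. Rates from two separate experiments were plotted against concentration, and IC50 was read graphically.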

[5] = tested on: P388; assay: Compound was tested for T/C range at optimal dose of 12.00 mg/kg for antitumor activity against P388 leukemia cells in mice.; assay type: functional, Mus musculus
[6] = tested on: P388; assay: Long-term survivors (LTS) for 60 days at optimal dose of 12.00 mg/kg for antitumor activity against P388 leukemia cells in 5 mice.; assay type: functional, Mus musculus
[7] = tested on: P388; assay: Compound was tested for T/C range at optimal dose of 0.5 mg/kg for antitumor activity against P388 leukemia cells in mice; value ranges from 160-447; assay type: functional, Mus musculus
[8] = tested on: P388; assay: Long-term survivors (LTS) for 60 days at optimal dose of 0.5 mg/kg for antitumor activity against P388 leukemia cells in 54 mice.; assay type: functional, Mus musculus
[9] = tested on: P388; assay: Compound was tested for T/C range at optimal dose of 5.00 mg/kg for antitumor activity against P388 leukemia cells in mice; value ranges from 149-224; assay type: functional, Mus musculus
[10] = tested on: P388; assay: Long-term survivors (LTS) for 60 days at optimal dose of 5.00 mg/kg for antitumor activity against P388 leukemia cells in 12 mice.; assay type: functional, Mus musculus
[11] = tested on: P388; assay: Compound was tested for T/C range at optimal dose of 0.5 mg/kg for antitumor activity against P388 leukemia cells in mice; value ranges from 151-480; assay type: functional, Mus musculus
[12] = tested on: P388; assay: Long-term survivors (LTS) for 60 days at optimal dose of 0.5 mg/kg for antitumor activity against P388 leukemia cells in 96 mice.; assay type: functional, Mus musculus
[13] = tested on: P388; assay: Compound was tested for T/C range at optimal dose of 3.0 mg/kg for antitumor activity against P388 leukemia cells in mice.; assay type: functional, Mus musculus
[14] = tested on: P388; assay: Long-term survivors (LTS) for 60 days at optimal dose of 3.0 mg/kg for antitumor activity against P388 leukemia cells in 6 mice.; assay type: functional, Mus musculus
[15] = tested on: P388; assay: Compound was tested for T/C range at optimal dose of 3.0 mg/kg for antitumor activity against P388 leukemia cells in mice; value ranges from 157-203; assay type: functional, Mus musculus
[16] = tested on: P388; assay: Long-term survivors (LTS) for 60 days at optimal dose of 3.0 mg/kg for antitumor activity against P388 leukemia cells in 45 mice.; assay type: functional, Mus musculus
[17] = tested on: P388; assay: Compound was tested for T/C range at optimal dose of 3.0 mg/kg for antitumor activity against P388 leukemia cells in mice; value ranges from 165-181; assay type: functional, Mus musculus
[18] = tested on: P388; assay: Long-term survivors (LTS) for 60 days at optimal dose of 3.0 mg/kg for antitumor activity against P388 leukemia cells in 15 mice.; assay type: functional, Mus musculus
[19] = tested on: P388; assay: Compound was tested for T/C range at optimal dose of 100 mg/kg for antitumor activity against P388 leukemia cells in mice; value ranges from 150-285; assay type: functional, Mus musculus
[20] = tested on: P388; assay: Long-term survivors (LTS) for 60 days at optimal dose of 100 mg/kg for antitumor activity against P388 leukemia cells in 54 mice.; assay type: functional, Mus musculus

CCOP(=O)(OCC)[C@H](C)NC(=O)[C@@]1(O)[C@H](O)[C@]2(CC)C=CCN3CC[C@@]4(c5cc([C@@]6(C(=O)OC)C[C@@H]7CN(CCc8c6[nH]c6ccccc86)C[C@](O)(CC)C7)c(OC)cc5N(C)[C@@H]14)[C@@H]32
IC50 [1]: 0.4 nM
T/C [2]: 342%
LTS [3]: 2
IC50 [4]: 200 nM

C=CC[C@@H](NC(=O)[C@@]1(O)[C@H](O)[C@]2(CC)C=CCN3CC[C@@]4(c5cc([C@@]6(C(=O)OC)C[C@@H]7CN(CCc8c6[nH]c6ccccc86)C[C@](O)(CC)C7)c(OC)cc5N(C)[C@@H]14)[C@@H]32)P(=O)(OCC)OCC
IC50 [1]: 26.4 nM
T/C [5]: 195%
LTS [6]: 0

CCOP(=O)(OCC)C(NC(=O)[C@@]1(O)[C@H](O)[C@]2(CC)C=CCN3CC[C@@]4(c5cc([C@@]6(C(=O)OC)C[C@@H]7CN(CCc8c6[nH]c6ccccc86)C[C@](O)(CC)C7)c(OC)cc5N(C)[C@@H]14)[C@@H]32)C(C)C (mixture of isomers)
IC50 [1]: 0.64 nM
T/C [7]: 160%
LTS [8]: 11
IC50 [4]: 300 nM

CCOP(=O)(OCC)C(Cc1ccccc1)NC(=O)[C@@]1(O)[C@H](O)[C@]2(CC)C=CCN3CC[C@@]4(c5cc([C@@]6(C(=O)OC)C[C@@H]7CN(CCc8c6[nH]c6ccccc86)C[C@](O)(CC)C7)c(OC)cc5N(C)[C@@H]14)[C@@H]32 (mixture of isomers)
IC50 [1]: 46 nM
T/C [9]: 149%
LTS [10]: 0
IC50 [4]: 70 nM

CCOP(=O)(OCC)C(C)NC(=O)[C@@]1(O)[C@H](O)[C@]2(CC)C=CCN3CC[C@@]4(c5cc([C@@]6(C(=O)OC)C[C@@H]7CN(CCc8c6[nH]c6ccccc86)C[C@](O)(CC)C7)c(OC)cc5N(C)[C@@H]14)[C@@H]32 (mixture of isomers)
IC50 [1]: 2.5 nM
T/C [11]: 151%
LTS [12]: 7
IC50 [4]: 100 nM

CCCCCC(NC(=O)[C@@]1(O)[C@H](O)[C@]2(CC)C=CCN3CC[C@@]4(c5cc([C@@]6(C(=O)OC)C[C@@H]7CN(CCc8c6[nH]c6ccccc86)C[C@](O)(CC)C7)c(OC)cc5N(C)[C@@H]14)[C@@H]32)P(=O)(OCC)OCC (mixture of isomers)
IC50 [1]: 3.97 nM
T/C [13]: 203%
LTS [14]: 0
IC50 [4]: 20 nM

CCOC(=O)CC(NC(=O)[C@@]1(O)[C@H](O)[C@]2(CC)C=CCN3CC[C@@]4(c5cc([C@@]6(C(=O)OC)C[C@@H]7CN(CCc8c6[nH]c6ccccc86)C[C@](O)(CC)C7)c(OC)cc5N(C)[C@@H]14)[C@@H]32)P(=O)(OCC)OCC (mixture of isomers)
IC50 [1]: 2.77 nM
T/C [13]: 122%
LTS [14]: 0
IC50 [4]: 300 nM

CC[C@]1(O)C[C@@H]2CN(CCc3c([nH]c4ccccc34)[C@@](C(=O)OC)(c3cc4c(cc3OC)N(C)[C@H]3[C@@](O)(C(=O)OC)[C@H](OC(C)=O)[C@]5(CC)C=CCN6CC[C@]43[C@@H]65)C2)C1 [VINBLASTINE]
IC50 [1]: 3.15 nM
T/C [15]: 157%
LTS [16]: 2

CC[C@]1(O)C[C@H]2CN(CCc3c([nH]c4ccccc34)[C@@](C(=O)OC)(c3cc4c(cc3OC)N(C=O)[C@H]3[C@@](O)(C(=O)OC)[C@H](OC(C)=O)[C@]5(CC)C=CCN6CC[C@]43[C@@H]65)C2)C1 [VINCRISTINE]
IC50 [1]: 4.85 nM
T/C [17]: 165%
LTS [18]: 0
IC50 [4]: 500 nM

CCOC(=O)C(Cc1c[nH]c2ccccc12)NC(=O)[C@@]1(O)[C@H](O)[C@]2(CC)C=CCN3CC[C@@]4(c5cc([C@@]6(C(=O)OC)C[C@@H]7CN(CCc8c6[nH]c6ccccc86)C[C@](O)(CC)C7)c(OC)cc5N(C)[C@@H]14)[C@@H]32 (some centres not stated) [VINTRYPOL]
T/C [19]: 150%
LTS [20]: 2
IC50 [4]: 200 nM
